For four compounds, IC50 results are on record in ChEMBL document CHEMBL1140356, “Developing microcolin A analogs as biological probes” (Bioorg Med Chem Lett, 2005).

SMILES strings stand for the structures. pIC50: −log10 of the molar value.

Test [1] can be described thus: Cytotoxicity against BAE cell line (bovine aortic endothelial cells). In kind it is functional, cell-based. The following applies: Bos taurus. A digest of the protocol: (§1)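 Growth-inhibition assay on cultured cells, reported as IC50. […] used primary mouse lymphocytes, either PMA/ionomycin-stimulated or in a mixed lymphocyte reaction. C2C12 are nontransformed mouse myoblasts. BAE are primary bovine aortic endothelial cells.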

Another test deals with N1E-115. Description: Cytotoxicity against N1E-115 cell line (mouse neuroblastoma cells). In kind it is functional, cell-based. A digest of the protocol: as §1
Test [2] concerns P388. Kind of test: Cytotoxicity against P-388 cell line (mouse T-cell leukemia cells). In kind it is functional, cell-based. A digest of the protocol:
as §1

Test [3] relates to EL4. Description: Cytotoxicity against mouse thymoma cells (EL-4 cell lines). In kind it is functional, cell-based. A digest of the protocol:
as §1

Another test relates to Jurkat. Kind of test: Cytotoxicity against Jurkat cell line (human T-cell leukemia cells). In kind it is functional, cell-based. A digest of the protocol: as §1
The nature of test [4]: Cytotoxicity against C2C12 cell line (mouse myoblast cells). In kind it is functional, cell-based. The method in brief:
as §1

For the next test, the species on record is Mus musculus. Description: Cytotoxicity against mouse mixed lymphocyte reaction. In kind it is functional. The method in brief:
as §1

Test [5] can be described thus: Cytotoxicity against mouse PMA ionomycin-stimulated lymphocytes. In kind it is functional. The method in brief:
as §1

Test [6] relates to EL4. Description: Cytotoxicity against EL-4 cell line (mouse thymoma cells). Type of test: functional, cell-based. A digest of the protocol: as §1
The subject of test [7] is EL4. Description: Cytotoxicity against EL-4 cell line (mouse thymoma). In kind it is functional, cell-based. A digest of the protocol:
(§2)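 Cell proliferation inhibition measured in cultured cells; value reported as IC50.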

Test [8] deals with P388. Description: Cytotoxicity against P-388 cell line (mouse T-cell leukemia). Type of test: functional, cell-based. A digest of the protocol:
as §2

What is called pIC50 is the IC50 on a negative log10 scale, so that one unit is a factor of ten. Low readings indicate a high IC50, high ones a low IC50. For the compound `CCCCCCCC(=O)N(C)[C@@H](CC(C)C)C(=O)N[C@H](C(=O)N(C)[C@H](C(=O)N1C[C@@H](O)C[C@H]1C(=O)N1C(=O)C=C[C@@H]1C)C(C)C)C(C)OC(C)=O` (some centres undefined), the negative logarithm of the IC50 (pIC50) is 7.44 in [1]; 7.44 with N1E-115; 7.18 in the test with P388 [2]; 7.34 in the test on EL4 [3]; 7.40 in the test on Jurkat; 7.36 in test [4]. Also, the results for the pIC50 (in the test listed under Mus musculus; in [5]) were 7.48 and 7.52, respectively.

`CCCCCCCC(=O)N(C)[C@@H](CC(C)C)C(=O)N[C@H](C(=O)N(C)[C@H](C(=O)N1C[C@@H](O)C[C@H]1C(=O)N1C(=O)C=C[C@H]1C)C(C)C)C(C)OC(C)=O` (some centres undefined): the negative logarithm of the IC50 (pIC50) in the test on EL4 [6] was 5.22; in the test on P388 [2], 5.15.

Consider `CC(=O)OC(C)[C@H](NC(=O)[C@H](CC(C)C)N(C)C(=O)CCOCCOCCOCCOCCNC(=O)CCCC[C@@H]1SC[C@@H]2NC(=O)N[C@@H]21)C(=O)N(C)[C@H](C(=O)N1C[C@@H](O)C[C@H]1C(=O)N1C(=O)C=C[C@@H]1C)C(C)C` (some centres undefined), for which the negative-log IC50 (pIC50) in the test on EL4 [7] and in the test with P388 [8] was 5.00 throughout.

As to `CCCCCCCC(=O)N(C)[C@@H](CC(C)C)C(=O)N[C@H](C(=O)N(C)[C@H](C(=O)N1CCC[C@H]1C(=O)N1C(=O)C=C[C@@H]1C)C(C)C)C(C)OC(C)=O` (some centres undefined), the pIC50 is 5.22 in the test on EL4 [6] and 5.30 in the test on P388 [2].
